Assay results gathered from unrelated publications.
Protocols differ between the studies behind these lines.
PKN1: Serine/threonine-protein kinase N1 (PKN1, Homo sapiens, UniProt Q16512)
HRH1: Histamine H1 receptor (HRH1, Homo sapiens, UniProt P35367)
MAOB: Amine oxidase [flavin-containing] B (MAOB, Homo sapiens, UniProt P27338)
CA9: Carbonic anhydrase 9 (CA9, Homo sapiens, UniProt Q16790)
PADI4: Protein-arginine deiminase type-4 (PADI4, Homo sapiens, UniProt Q9UM07)

CC(C)CCN1c2nc(Nc3cc(F)c(O)c(F)c3)ncc2N(C)C(=O)C1C (stereo not shown)
activity vs control (PKN1; enzyme activity, inhibitor; 1 µM): 64%

O=C(Nc1ccc(N2C(=O)c3ccccc3C2=O)c(Cl)c1)c1ncccc1O
Emax (Metabotropic glutamate receptor 1 (GRM1, Homo sapiens, UniProt Q13255); calcium signal, positive allosteric modulator; T-REx-293): 106%

CN1CCN(C2c3ccccc3C=Cc3ccccc32)CC1
koff (HRH1; binding): 0.000583 s⁻¹

COc1cc([N+](=O)[O-])ccc1NC(=O)c1ccccc1O
inhibition (MAOB; enzyme activity, inhibitor; 1 µM, 20 min): 7%

Cc1ccc(-c2nn(-c3ccccc3)cc2C2c3sc(=O)[nH]c3SC3C(=O)N(c4ccccc4)C(=O)C32)cc1 (stereo not shown)
inhibition (CA9; enzyme activity, inhibitor; 0.1 µM): 39%

N#Cc1ccc(NC(=O)c2ccccc2O)cc1
inhibition (MAOB; enzyme activity, inhibitor; 1 µM, 20 min): 32%

Nc1nc(N)c2nc(-c3cccc(O)c3)c(-c3cccc(O)c3)nc2n1
activity vs control (PKN1; enzyme activity, inhibitor; 1 µM): 79%

O=C(Nc1ccc([N+](=O)[O-])cc1C(F)(F)F)c1cc(Cl)ccc1O
inhibition (MAOB; enzyme activity, inhibitor; 1 µM, 20 min): 30%

O=C(c1ccc(Cl)cc1)N(Cc1ccccc1)C1CCCCC1
inhibition (Muscarinic acetylcholine receptor M4 (CHRM4, Homo sapiens, UniProt P08173); cell-free assay; 10 µM): 7.1%

O=C1NC(=S)C(=Cc2cn(-c3ccccc3)nc2-c2ccc(Br)cc2)S1
inhibition (CA9; enzyme activity, inhibitor; 0.1 µM): 33.5%

C[S+]([O-])c1ccc(-c2nc(-c3ccncc3)c(-c3ccc(F)cc3)[nH]2)cc1 (stereo not shown)
activity vs control (PKN1; enzyme activity, inhibitor; 1 µM): 73%

CN1CCC(C2c3ccccc3C=Cc3ccccc32)CC1
kon (HRH1; binding): 667000 M⁻¹ s⁻¹

CC(C)(C)n1nnc([C@H](CCCNC(=N)CF)NC(=O)c2ccc(-c3ccccc3)cc2)n1
kinact/KI (PADI4; enzyme activity, inhibitor): 20.8 M⁻¹ s⁻¹

CN1CCC(=C2c3ccccc3CCc3ccccc32)CC1
kon (HRH1; binding): 1.33e+06 M⁻¹ s⁻¹

CC(C)(C)n1nnc([C@H](CCCNC(=N)CF)NC(=O)c2ccccc2)n1
kinact/KI (PADI4; enzyme activity, inhibitor): 4.33 M⁻¹ s⁻¹

CN1CCC(C2c3ccccc3CCc3ccccc32)CC1
koff (HRH1; binding): 0.000475 s⁻¹

CCOC(=O)C1CSc2[nH]c(=O)sc2C1c1cn(-c2ccccc2)nc1-c1ccc(C)cc1 (stereo not shown)
inhibition (CA9; enzyme activity, inhibitor; 1 µM): 61.4%

CC[C@@H](N)CNc1ccnc(-c2cc(-c3cnn(C)c3)ccc2O)n1.Cl.Cl
activity vs control (PKN1; enzyme activity, inhibitor; 1 µM): 56%

COc1cc(NC(C)=O)c(Cl)cc1C(=O)Nc1nccs1
inhibition (Endothelin receptor type B (EDNRB, Homo sapiens, UniProt P24530); cell-free assay; 10 µM): -13.1%

NNCCc1ccc(NC(=O)CCCc2ccccc2)cc1
KI (inactivation) (MAOB; enzyme activity, inhibitor): 6.5 µM

CCn1c(=O)c(-c2ccc(Cl)cc2Cl)cc2cnc(Nc3ccc(N4CCNCC4)c(F)c3)nc21
activity vs control (PKN1; enzyme activity, inhibitor; 1 µM): 47%

CCOC(=O)C1CSc2[nH]c(=O)sc2C1c1cn(-c2ccccc2)nc1-c1ccc(Cl)cc1 (stereo not shown)
inhibition (CA9; enzyme activity, inhibitor; 0.1 µM): 36%

O=C(Nc1ccc([N+](=O)[O-])cc1Cl)c1ccc(Cl)cc1
inhibition (MAOB; enzyme activity, inhibitor; 1 µM, 20 min): 25%

COc1cc2c(CCNC(C)=O)c[nH]c2cc1O
Km (Sulfotransferase 1A1 (SULT1A1, Homo sapiens, UniProt P50225); enzyme activity, substrate; pH 7): 8.2 µM

CN(C)CCOC1c2ccccc2CCc2ccccc21
koff (HRH1; binding): 0.00215 s⁻¹

Cc1ccc(C(=O)Nc2ccc([N+](=O)[O-])cc2C(F)(F)F)cc1
inhibition (MAOB; enzyme activity, inhibitor; 1 µM, 20 min): 69%

CNC(=O)c1cccc2cc(Oc3ccnc4cc(OCC5(N)CC5)c(OC)cc34)ccc12
activity vs control (PKN1; enzyme activity, inhibitor; 1 µM): 92%

CCOC(=O)C1CSc2[nH]c(=O)sc2C1c1cn(-c2ccccc2)nc1-c1ccc(Br)cc1 (stereo not shown)
inhibition (CA9; enzyme activity, inhibitor; 10 µM): 80.5%

N=C(N)NCCC[C@H](NC(=O)[C@H](CC(=O)O)NC(=O)[C@H](Cc1c[nH]c2ccccc12)NC(=O)[C@H](CCCNC(=N)N)NC(=O)[C@@H](N)Cc1ccccc1)C(=O)N[C@@H](Cc1ccccc1)C(=O)NCC(=O)O
Emax (Melanocortin receptor 5 (Mus musculus, UniProt P41149); cAMP, agonist; HEK293): 90%

CNC(=O)c1ccccc1Nc1nc(Nc2ccc3c(c2OC)CCC[C@H](N2CCN(CCO)CC2)C3)ncc1Cl
activity vs control (PKN1; enzyme activity, inhibitor; 1 µM): 80%

CCOC(=O)C1CSc2[nH]c(=O)sc2C1c1cn(-c2ccccc2)nc1-c1ccc(OC)cc1 (stereo not shown)
inhibition (CA9; enzyme activity, inhibitor; 10 nM): 21.5%

CC(C)(O)[C@H]1CC[C@H](Nc2ccc3ncc(-c4cccc(C(F)(F)F)c4)n3n2)CC1
remaining activity (Receptor-interacting serine/threonine-protein kinase 3 (RIPK3, Homo sapiens, UniProt Q9Y572); enzyme activity, inhibitor; 1 µM): 80.6%

CCOc1ccc(C(=O)Nc2ccc([N+](=O)[O-])cc2C(F)(F)F)cc1OCC
inhibition (MAOB; enzyme activity, inhibitor; 1 µM, 20 min): 62%

N=C(CCl)NCCC[C@H](NC(=O)c1ccccc1)c1nn[nH]n1
kinact/KI (PADI4; enzyme activity, inhibitor): 287 M⁻¹ s⁻¹

O=C(Nc1ccc([N+](=O)[O-])cc1Cl)c1ccc2c(c1)OCO2
inhibition (MAOB; enzyme activity, inhibitor; 1 µM, 20 min): 62%

CN1CCC(=C(c2ccccc2)c2ccccc2)CC1
kon (HRH1; binding): 2e+06 M⁻¹ s⁻¹

N=C(CF)NCCC[C@H](NC(=O)c1ccccc1C(=O)O)c1nn[nH]n1
kinact/KI (PADI4; enzyme activity, inhibitor): 780 M⁻¹ s⁻¹

COc1cc2ncnc(Nc3cccc(Cl)c3)c2cc1OC.CS(=O)(=O)O
activity vs control (PKN1; enzyme activity, inhibitor; 1 µM): 99%

O=C(Nc1cccc(Cl)c1)c1ccc([N+](=O)[O-])cc1Cl
inhibition (MAOB; enzyme activity, inhibitor; 1 µM, 20 min): 36%

N=C(CCl)NCCC[C@H](NC(=O)c1ccc(-c2ccccc2)cc1)c1nn[nH]n1
kinact/KI (PADI4; enzyme activity, inhibitor): 398 M⁻¹ s⁻¹

CN(C)CCOC1c2ccccc2C=Cc2ccccc21
koff (HRH1; binding): 0.00015 s⁻¹

N=C(CF)NCCC[C@H](NC(=O)c1ccccc1)c1nn[nH]n1
kinact/KI (PADI4; enzyme activity, inhibitor): 67.5 M⁻¹ s⁻¹

CCOC(=O)C1CSc2[nH]c(=O)sc2C1c1cn(-c2ccccc2)nc1-c1ccccc1 (stereo not shown)
inhibition (CA9; enzyme activity, inhibitor; 0.1 µM): 29%
